Test results published in ChEMBL document CHEMBL4680134, “Structural optimization of natural product nordihydroguaretic acid to discover novel analogues as AcrB inhibitors” (Eur J Med Chem, 2020).

What was measured:
[1] = molecular target: T1, Multidrug efflux pump subunit AcrB (Escherichia coli (strain K12)) (UniProt P31224); experiment: Inhibition of AcrB in Escherichia coli BW25113 assessed as potentiation of levofloxacin induced antibacterial activity by measuring levofloxacin MIC at 64 ug/ml measured after 18 hrs by checkerboard titration method (reference value: 0.06 ug/ml); details: dose 64.0 µg/ml
T1 sequence (whole entry): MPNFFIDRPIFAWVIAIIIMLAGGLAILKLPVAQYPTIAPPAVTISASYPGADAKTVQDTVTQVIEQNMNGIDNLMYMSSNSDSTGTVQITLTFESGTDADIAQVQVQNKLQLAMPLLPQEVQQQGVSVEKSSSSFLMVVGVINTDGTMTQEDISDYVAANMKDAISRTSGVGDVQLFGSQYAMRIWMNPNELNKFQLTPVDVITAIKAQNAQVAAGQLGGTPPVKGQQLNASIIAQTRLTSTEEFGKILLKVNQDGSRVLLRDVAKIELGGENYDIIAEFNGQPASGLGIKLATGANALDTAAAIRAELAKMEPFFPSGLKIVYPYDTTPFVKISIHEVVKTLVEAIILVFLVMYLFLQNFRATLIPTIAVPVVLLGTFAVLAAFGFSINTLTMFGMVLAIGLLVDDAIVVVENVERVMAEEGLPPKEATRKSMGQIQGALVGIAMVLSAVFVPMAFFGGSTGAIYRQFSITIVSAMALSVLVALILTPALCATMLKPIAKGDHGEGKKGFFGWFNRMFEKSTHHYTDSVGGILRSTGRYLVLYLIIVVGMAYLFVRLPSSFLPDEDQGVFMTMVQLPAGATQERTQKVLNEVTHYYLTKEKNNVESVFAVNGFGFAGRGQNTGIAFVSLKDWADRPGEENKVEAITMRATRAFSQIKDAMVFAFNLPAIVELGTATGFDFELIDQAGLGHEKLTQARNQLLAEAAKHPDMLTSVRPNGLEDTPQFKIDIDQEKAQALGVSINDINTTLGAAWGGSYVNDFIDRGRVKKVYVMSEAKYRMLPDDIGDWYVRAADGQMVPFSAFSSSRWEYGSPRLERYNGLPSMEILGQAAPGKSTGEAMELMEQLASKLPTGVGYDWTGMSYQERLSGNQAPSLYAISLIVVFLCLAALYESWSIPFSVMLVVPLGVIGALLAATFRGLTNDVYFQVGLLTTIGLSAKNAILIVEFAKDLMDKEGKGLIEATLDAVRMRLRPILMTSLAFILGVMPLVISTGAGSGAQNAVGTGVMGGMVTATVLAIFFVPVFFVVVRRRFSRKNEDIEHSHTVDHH

[2] = molecular target: T1, Multidrug efflux pump subunit AcrB (Escherichia coli (strain K12)); experiment: Inhibition of AcrB in Escherichia coli BW25113 assessed as potentiation of chloramphenicol induced antibacterial activity by measuring chloramphenicol MIC at 64 ug/ml measured after 18 hrs by checkerboard titration method (reference value: 8 ug/ml); details: dose 64.0 µg/ml
[3] = molecular target: T1, Multidrug efflux pump subunit AcrB (Escherichia coli (strain K12)); experiment: Inhibition of AcrB in Escherichia coli BW25113 assessed as potentiation of tetraphenylphosphonium induced antibacterial activity by measuring tetraphenylphosphonium MIC at 32 ug/ml measured after 18 hrs by checkerboard titration method (reference value: 1024 ug/ml); details: dose 32.0 µg/ml
[4] = molecular target: T1, Multidrug efflux pump subunit AcrB (Escherichia coli (strain K12)); experiment: Inhibition of AcrB in Escherichia coli BW25113 assessed as potentiation of erythromycin induced antibacterial activity by measuring erythromycin MIC at 64 ug/ml measured after 18 hrs by checkerboard titration method (reference value: 64 ug/ml); details: dose 64.0 µg/ml
[5] = molecular target: T1, Multidrug efflux pump subunit AcrB (Escherichia coli (strain K12)); experiment: Inhibition of AcrB in Escherichia coli BW25113 assessed as potentiation of chloramphenicol induced antibacterial activity by measuring chloramphenicol MIC at 32 ug/ml measured after 18 hrs by checkerboard titration method (reference value: 8 ug/ml); details: dose 32.0 µg/ml
[6] = molecular target: T1, Multidrug efflux pump subunit AcrB (Escherichia coli (strain K12)); experiment: Inhibition of AcrB in Escherichia coli BW25113 assessed as potentiation of levofloxacin induced antibacterial activity by measuring levofloxacin MIC at 32 ug/ml measured after 18 hrs by checkerboard titration method (reference value: 0.06 ug/ml); details: dose 32.0 µg/ml
[7] = molecular target: T1, Multidrug efflux pump subunit AcrB (Escherichia coli (strain K12)); experiment: Inhibition of AcrB in Escherichia coli BW25113 assessed as potentiation of rifampicin induced antibacterial activity by measuring rifampicin MIC at 32 ug/ml measured after 18 hrs by checkerboard titration method (reference value: 16 ug/ml); details: dose 32.0 µg/ml
[8] = molecular target: T1, Multidrug efflux pump subunit AcrB (Escherichia coli (strain K12)); experiment: Inhibition of AcrB in Escherichia coli BW25113 assessed as potentiation of levofloxacin induced antibacterial activity by measuring levofloxacin MIC at 128 ug/ml measured after 18 hrs by checkerboard titration method (reference value: 0.06 ug/ml); details: dose 128.0 µg/ml
[9] = Growth inhibition of Escherichia coli BW25113 expressing AcrB at 512 ug/ml after 18 hrs by broth microdilution assay; details: dose 512 µg/ml
Outline: (§1)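 MIC determined by 96-well broth microdilution in E. coli BW25113 expressing AcrB ((+)AcrB) and an isogenic acrB-deleted strain ((-)AcrB). Used to set the compound concentrations for synergy testing that produce no direct antibacterial effect.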

[10] = molecular target: T1, Multidrug efflux pump subunit AcrB (Escherichia coli (strain K12)); experiment: Inhibition of AcrB in Escherichia coli BW25113 assessed as potentiation of rifampicin induced antibacterial activity by measuring rifampicin MIC at 16 ug/ml measured after 18 hrs by checkerboard titration method (reference value: 16 ug/ml); details: dose 16.0 µg/ml
[11] = molecular target: T1, Multidrug efflux pump subunit AcrB (Escherichia coli (strain K12)); experiment: Inhibition of AcrB in Escherichia coli BW25113 assessed as potentiation of erythromycin induced antibacterial activity by measuring erythromycin MIC at 16 ug/ml measured after 18 hrs by checkerboard titration method (reference value: 64 ug/ml); details: dose 16.0 µg/ml
[12] = molecular target: T1, Multidrug efflux pump subunit AcrB (Escherichia coli (strain K12)); experiment: Inhibition of AcrB in Escherichia coli BW25113 assessed as potentiation of chloramphenicol induced antibacterial activity by measuring chloramphenicol MIC at 16 ug/ml measured after 18 hrs by checkerboard titration method (reference value: 8 ug/ml); details: dose 16.0 µg/ml
[13] = molecular target: T1, Multidrug efflux pump subunit AcrB (Escherichia coli (strain K12)); experiment: Inhibition of AcrB in Escherichia coli BW25113 assessed as potentiation of levofloxacin induced antibacterial activity by measuring levofloxacin MIC at 16 ug/ml measured after 18 hrs by checkerboard titration method (reference value: 0.06 ug/ml); details: dose 16.0 µg/ml
[14] = Growth inhibition of Escherichia coli harboring AcrB deletion mutant at 64 ug/ml after 18 hrs by broth microdilution assay; details: dose 64 µg/ml; outline: as §1
[15] = molecular target: T1, Multidrug efflux pump subunit AcrB (Escherichia coli (strain K12)); experiment: Inhibition of AcrB in Escherichia coli BW25113 assessed as potentiation of tetraphenylphosphonium induced antibacterial activity by measuring tetraphenylphosphonium MIC at 16 ug/ml measured after 18 hrs by checkerboard titration method (reference value: 1024 ug/ml); details: dose 16.0 µg/ml
Cell membrane = experiment: Induction of outer membrane permeabilization in wild type Escherichia coli BW25113 assessed as increase in nitrocefin hydrolysis at 128 ug/ml by spectrophotometry analysis; details: dose 128 µg/ml
Outline: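 Outer-membrane permeability: intact E. coli treated with 10 µM CCCP to block nitrocefin efflux, then exposed to compound. Nitrocefin hydrolysis by periplasmic β-lactamase followed as increasing absorbance at 490 nm over time. Polymyxin B as permeabilizer control, untreated cells as baseline. Duplicate experiments on different days.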

Row | Structure (SMILES) | MIC [1] [µg/mL] | MIC [2] [µg/mL] | MIC [3] [µg/mL] | MIC [4] [µg/mL] | MIC [5] [µg/mL] | MIC [6] [µg/mL] | MIC [7] [µg/mL] | MIC [8] [µg/mL] | MIC [10] [µg/mL] | MIC [11] [µg/mL] | MIC [12] [µg/mL] | MIC [13] [µg/mL] | MIC [15] [µg/mL] | growth inhibition (GI) [9] | growth inhibition (GI) [14] | Activity (Cell membrane)
1 | C[C@H](Cc1ccc(O)c(O)c1)[C@@H](C)Cc1ccc(O)c(O)c1 [MASOPROCOL] | 0.03 | 8 | 1020 | 64 | 8 | 0.06 | 16 | 0.03 |  |  |  |  |  |  |  | 
2 | Nc1ccc(C(=O)NCCc2ccc(O)c(O)c2)cc1 | 0.06 | 4 | 1020 | 32 | 4 | 0.06 | 16 | 0.06 | 16 | 64 | 4 | 0.06 | 1020 | Non-Toxic | Non-Toxic | Non-Toxic
3 | O=C(NCCc1ccc(O)c(O)c1)c1ccc(C(F)(F)F)cc1 | 0.06 | 8 | 1020 | 64 | 8 | 0.06 | 16 | 0.03 | 16 | 64 | 8 | 0.06 | 1020 | Non-Toxic | Non-Toxic | 
4 | O=C(NCCc1ccc(O)c(O)c1)c1ccc(Br)cc1 | 0.06 | 8 | 1020 | 64 | 8 | 0.06 | 16 | 0.06 | 16 | 64 | 8 | 0.06 | 1020 | Non-Toxic | Non-Toxic | 
5 | Oc1ccc(CCCCc2ccc(O)c(O)c2)cc1O | 0.06 | 8 | 1020 | 64 | 8 | 0.06 | 16 | 0.06 | 16 | 64 | 8 | 0.06 | 1020 | Non-Toxic | Non-Toxic | 
6 | Oc1ccc(CCCCCCc2ccc(O)c(O)c2)cc1O | 0.06 | 8 | 512 | 64 | 8 | 0.06 | 16 | 0.06 | 16 | 64 | 8 | 0.06 |  | Non-Toxic | Non-Toxic | Non-Toxic
7 | O=C(NCCc1ccc(O)c(O)c1)c1ccccc1O | 0.03 | 8 | 1020 | 64 | 8 | 0.03 | 16 | 0.03 | 16 | 64 | 8 | 0.06 | 1020 | Non-Toxic | Non-Toxic | 

The remaining compounds from weak to strong by MIC [3], led by results:

Row | MIC [1] [µg/mL] | MIC [2] [µg/mL] | MIC [3] [µg/mL] | MIC [4] [µg/mL] | MIC [5] [µg/mL] | MIC [6] [µg/mL] | MIC [7] [µg/mL] | MIC [8] [µg/mL] | MIC [10] [µg/mL] | MIC [11] [µg/mL] | MIC [12] [µg/mL] | MIC [13] [µg/mL] | MIC [15] [µg/mL] | Structure (SMILES) | growth inhibition (GI) [9] | growth inhibition (GI) [14] | Activity (Cell membrane)
8 | 0.06 | 8 | 1020 | 32 | 8 | 0.06 | 16 | 0.06 | 16 | 64 | 8 | 0.06 | 1020 | Oc1ccc(CCCc2ccc(O)c(O)c2)cc1O | Non-Toxic | Non-Toxic | 
9 | 0.06 | 8 | 1020 | 64 | 8 | 0.06 | 16 | 0.06 | 16 | 64 | 8 | 0.06 | 1020 | Oc1ccc(CCCCCc2ccc(O)c(O)c2)cc1O | Non-Toxic |  | Non-Toxic
10 |  |  | 1020 |  | 8 | 0.06 | 16 |  | 16 | 32 | 8 | 0.06 | 1020 | Cc1ccc(C(=O)NCCc2ccc(O)c(O)c2)cc1 |  |  | Non-Toxic
11 | 0.06 | 8 | 512 | 64 | 8 | 0.06 | 16 | 0.06 | 16 | 64 | 8 | 0.06 | 1020 | Oc1ccc(CCCCCCCc2ccc(O)c(O)c2)cc1O | Non-Toxic | Non-Toxic | Non-Toxic
12 | 0.06 | 8 | 512 | 32 | 8 | 0.06 | 16 | 0.06 | 16 | 64 | 8 | 0.06 | 512 | Oc1ccc(CCCCc2cc(O)c(O)c(O)c2)cc1O | Non-Toxic | Non-Toxic | 
13 | 0.06 | 2 | 512 | 32 | 4 | 0.06 | 16 | 0.06 | 16 | 64 | 4 | 0.06 | 1020 | O=C(NCCc1ccc(O)c(O)c1)c1ccc(O)c(O)c1 | Non-Toxic | Non-Toxic | 
